Experimental data published in ChEMBL document CHEMBL2346561, “Development of 2'-substituted (2S,1'R,2'S)-2-(carboxycyclopropyl)glycine analogues as potent N-methyl-d-aspartic acid receptor agonists” (J Med Chem, 2013).

Key:
[1] = target: Glutamate NMDA receptor; Grin1/Grin2a (Rattus norvegicus, UniProt P35439+Q00959); experiment: Agonist activity at rat recombinant wild type GluN1/GluN2A receptor expressed in Xenopus laevis oocytes by two electrode voltage clamp technique; assay type: cell-based, Oocyte
In short: (§1)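 cRNA-injected Xenopus oocytes co-expressing GluN1 with GluN2A, 2B, 2C or 2D; two-electrode voltage clamp at −60 to −40 mV; perfusion with extracellular solution (mM: 90 NaCl, 0.5 BaCl₂, 1 KCl, 0.01 EDTA, 10 HEPES, pH 7.4) always containing 50 μM glycine. Concentration–response data per oocyte fitted to Hill equation; mean logEC₅₀ and nH ± SEM across oocytes.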

[2] = Displacement of [3H]AMPA from AMPA receptor in rat cortical synaptosomes; assay type: subcellular, Brain
[3] = target: Glutamate NMDA receptor; experiment: Displacement of [3H]CGP39653 from NMDA receptor in rat cortical synaptosomes; assay type: subcellular, Brain
In short: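 Rat cortical synaptosome membranes; 2 nM [³H]CGP 39653 (Kd = 6 nM) as radioligand for native NMDA receptors; Ki derived from displacement via Cheng-Prusoff relationship.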

[4] = target: Glutamate NMDA receptor; Grin1/Grin2b (Rattus norvegicus) (UniProt P35439+Q00960); experiment: Ratio of compound Imax to glutamate Imax for rat recombinant wild type GluN1/GluN2B receptor; assay type: protein-complex assay
[5] = target: Ionotropic glutamate receptor NMDA 1/2D (Rattus norvegicus, UniProt P35439+Q62645); experiment: Agonist activity at rat recombinant wild type GluN1/GluN2D receptor expressed in Xenopus laevis oocytes by two electrode voltage clamp technique; assay type: cell-based, Oocyte; in short: as §1
[6] = target: Glutamate NMDA receptor; Grin1/Grin2c (Rattus norvegicus, UniProt P35439+Q00961); experiment: Agonist activity at rat recombinant wild type GluN1/GluN2C receptor expressed in Xenopus laevis oocytes by two electrode voltage clamp technique; assay type: cell-based, Oocyte; in short: as §1
[7] = target: Glutamate NMDA receptor; Grin1/Grin2b (Rattus norvegicus, UniProt P35439+Q00960); experiment: Agonist activity at rat recombinant wild type GluN1/GluN2B receptor expressed in Xenopus laevis oocytes by two electrode voltage clamp technique; assay type: cell-based, Oocyte; in short: as §1
[8] = Displacement of [3H]KA from KA receptor in rat cortical synaptosomes; assay type: subcellular, Brain
[9] = target: Ionotropic glutamate receptor NMDA 1/2D (Rattus norvegicus) (UniProt P35439+Q62645); experiment: Ratio of compound Imax to glutamate Imax for rat recombinant wild type GluN1/GluN2D receptor; assay type: protein-complex assay
[10] = target: Glutamate NMDA receptor; Grin1/Grin2c (Rattus norvegicus) (UniProt P35439+Q00961); experiment: Ratio of compound Imax to glutamate Imax for rat recombinant wild type GluN1/GluN2C receptor; assay type: protein-complex assay
[11] = target: Glutamate NMDA receptor; Grin1/Grin2a (Rattus norvegicus) (UniProt P35439+Q00959); experiment: Ratio of compound Imax to glutamate Imax for rat recombinant wild type GluN1/GluN2A receptor; assay type: protein-complex assay

## C[C@]1(C(=O)O)C[C@H]1[C@H](N)C(=O)O
[1]; read-out: EC50
  EC50: 277 nM
[2]
  Ki: 29 µM
[3]
  Ki: 8 nM
[4]
  Ratio: 1.14
[5]
  EC50: 26 nM
[6]
  EC50: 0.124 µM
[7]
  EC50: 0.045 µM
[8]
  Ki: 110 nM
[9]
  Ratio: 0.83
[10]
  Ratio: 0.81
[11]
  Ratio: 0.94

## CCCc1cnn(O)c1[C@@H](N)C(=O)O
[1]; oocyte
  EC50: Not Active
[2]
  Ki: > 100 µM
[3]
  Ki: 14000 nM
[4]
  Ratio: 0.06
[5]
  EC50: 153000 nM
[6]
  EC50: 429 µM
[7]
  EC50: 105 µM
[8]
  Ki: > 100000 nM
[9]
  Ratio: 0.37
[10]
  Ratio: 0.22

## NC(C(=O)O)c1ccnn1O (racemic)
[2]
  Ki: > 100 µM
[4]
  Ratio: 0.58
[8]
  Ki: > 100000 nM
[10]
  Ratio: 0.52
[11]
  Ratio: 0.45

## CCC[C@]1(C(=O)O)C[C@H]1[C@H](N)C(=O)O
[1]; read-out: EC50
  EC50: 46300 nM
[2]
  Ki: > 100 µM
[3]
  Ki: 1200 nM
[4]
  Ratio: 1.05
[5]
  EC50: 6560 nM
[6]
  EC50: 29.9 µM
[7]
  EC50: 15.8 µM
[8]
  Ki: 21000 nM
[9]
  Ratio: 0.89
[10]
  Ratio: 0.7
[11]
  Ratio: 0.67

## CC[C@]1(C(=O)O)C[C@H]1[C@H](N)C(=O)O
[1]; read-out: EC50
  EC50: 1180 nM
[2]
  Ki: > 100 µM
[3]
  Ki: 61 nM
[4]
  Ratio: 1.02
[5]
  EC50: 80 nM
[6]
  EC50: 0.54 µM
[7]
  EC50: 0.272 µM
[8]
  Ki: 610 nM
[9]
  Ratio: 0.91
[10]
  Ratio: 0.81
[11]
  Ratio: 0.83

## CCCC[C@]1(C(=O)O)C[C@H]1[C@H](N)C(=O)O
[1]; read-out: EC50
  EC50: 28800 nM
[2]
  Ki: > 100 µM
[3]
  Ki: 1300 nM
[4]
  Ratio: 1.07
[5]
  EC50: 3300 nM
[6]
  EC50: 16 µM
[7]
  EC50: 10.2 µM
[8]
  Ki: > 100000 nM
[9]
  Ratio: 0.94
[10]
  Ratio: 0.85
[11]
  Ratio: 0.65

## N[C@H](C(=O)O)[C@@H]1C[C@@H]1C(=O)O
[1]; read-out: EC50
  EC50: 262 nM
[2]
  Ki: 1.1 µM
[3]
  Ki: 6.5 nM
[4]
  Ratio: 1.23
[5]
  EC50: 36 nM
[6]
  EC50: 0.11 µM
[7]
  EC50: 0.083 µM
[8]
  Ki: 310 nM
[9]
  Ratio: 1.11
[10]
  Ratio: 0.9
[11]
  Ratio: 0.99
